pIC50: −log10 of the molar value. Blank lines part the entries; values can stand above or below the compound they belong to. Active and inactive are the calls of the source. The calls are words filed in the database; no cut-off is given here.
Columns and labels:
[1] = system: Hemoglobin HbA (Homo sapiens), P69905+P68871 [E7V]; assay: Induction of R-state stabilization of Hb betaGlu6Val mutant in sickle cell disease transfused human whole blood assessed as change from baseline of partial pressure of O2 at which HbS is 50% saturated with O2 at 1 mM preincubated for 45 mins followed by 20 mins oxygenation/deoxygenation cycle by hemoximetry relative to control
How it was run: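 Whole blood from transfused SCD subjects, at 20% hematocrit (Hb 1 mM), was run with compound at 1 mM. Oxygen equilibrium curves were measured by hemoximetry. The value is the % change from baseline in the pO2 giving 50% O2 saturation (Δp50).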

Homo sapiens = species on record: Homo sapiens; assay: Induction of R-state stabilization of sickle cell Hb betaGlu6Val mutant purified from sickle cell patient assessed as inhibition of KH2PO4-induced polymerization by measuring change from baseline of delay time for onset of polymerization at 75 uM preincubated for 1 hr followed by deoxygenation for …; parameters: scale not given: the % may be the effect or the level left
[2] = system: Hemoglobin HbA (Homo sapiens), P69905+P68871 [E7V]; assay: (§1) Induction of R-state stabilization of Hb betaGlu6Val mutant in sickle disease patient purified HbS/HbA mixture assessed as change from baseline of partial pressure of O2 at which HbS is 50% saturated with O2 at 30 uM preincubated for 45 mins followed by oxygenation for 10 mins and subsequent deoxygenation by hemoximetry relative to control
How it was run: (§2)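 Oxygen equilibrium curves were run on a Hemox Analyzer using Hb purified from sickle disease blood (an HbA/HbS mixture) at 25 μM. Compound was tested at 30 μM, or at 500 μM where noted. The read-out was the % change from baseline in the pO2 at which HbS is 50% saturated (Δp50).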

[3] = Ratio of drug level in Sprague-Dawley rat RBC to plasma at 7.2 to 120 mg/kg, po by LC-MS/MS analysis; assay type: ADME, organism-based; settings: red blood cells (RBC) / plasma
Rattus norvegicus = assay: Dose normalized AUC (0 to infinity) in Sprague-Dawley rat at 7.2 to 120 mg/kg, po by LC-MS/MS analysis; assay type: ADME, organism-based; settings: in vivo
How it was run: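 Rat oral PK: AUC(0–∞) divided by the oral dose, expressed as (ng·h/mL)/(mg/kg).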

Blood = assay: Half life in Sprague-Dawley rat blood at 7.2 to 120 mg/kg, po by LC-MS/MS analysis; assay type: ADME, organism-based; settings: in vivo
[4] = system: Hemoglobin HbA (Homo sapiens), P69905+P68871 [E7V]; assay: as §1, with “100” for “30”, “20” for “oxygenation for 10”, “oxygenation/deoxygenation cycle” for “and subsequent deoxygenation”
Cytochrome P450 2C19 [5] = target: T1, Cytochrome P450 2C19 (Homo sapiens, UniProt P33261); assay: Inhibition of CYP2C19 in human liver microsomes using S-Mephentoin as substrate after 5 to 15 mins; assay type: ADME
T1 sequence (P33261 whole entry): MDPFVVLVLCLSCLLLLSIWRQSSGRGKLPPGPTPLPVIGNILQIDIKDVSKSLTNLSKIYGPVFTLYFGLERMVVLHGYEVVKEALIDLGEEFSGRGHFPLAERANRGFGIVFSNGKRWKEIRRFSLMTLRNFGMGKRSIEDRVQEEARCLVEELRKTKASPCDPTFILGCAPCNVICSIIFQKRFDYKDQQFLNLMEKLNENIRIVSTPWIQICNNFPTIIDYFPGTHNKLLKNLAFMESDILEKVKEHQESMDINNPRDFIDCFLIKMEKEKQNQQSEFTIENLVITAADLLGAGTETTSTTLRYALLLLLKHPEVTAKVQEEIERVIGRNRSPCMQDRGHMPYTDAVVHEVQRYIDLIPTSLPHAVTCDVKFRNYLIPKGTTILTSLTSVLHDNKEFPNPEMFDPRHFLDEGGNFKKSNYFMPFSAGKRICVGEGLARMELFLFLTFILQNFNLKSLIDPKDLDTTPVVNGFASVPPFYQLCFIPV
How it was run: (§3)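 Pooled human liver microsomes were incubated with isozyme-specific probe substrates: S-mephenytoin for CYP2C19 and bufuralol for CYP2D6.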

Cytochrome P450 3A4 [6] = target: T2, Cytochrome P450 3A4 (Homo sapiens, UniProt P08684); assay: Inhibition of CYP3A4 using in human liver microsomes using midazolam as substrate after 5 to 15 mins; assay type: ADME
T2 sequence (P08684 whole entry): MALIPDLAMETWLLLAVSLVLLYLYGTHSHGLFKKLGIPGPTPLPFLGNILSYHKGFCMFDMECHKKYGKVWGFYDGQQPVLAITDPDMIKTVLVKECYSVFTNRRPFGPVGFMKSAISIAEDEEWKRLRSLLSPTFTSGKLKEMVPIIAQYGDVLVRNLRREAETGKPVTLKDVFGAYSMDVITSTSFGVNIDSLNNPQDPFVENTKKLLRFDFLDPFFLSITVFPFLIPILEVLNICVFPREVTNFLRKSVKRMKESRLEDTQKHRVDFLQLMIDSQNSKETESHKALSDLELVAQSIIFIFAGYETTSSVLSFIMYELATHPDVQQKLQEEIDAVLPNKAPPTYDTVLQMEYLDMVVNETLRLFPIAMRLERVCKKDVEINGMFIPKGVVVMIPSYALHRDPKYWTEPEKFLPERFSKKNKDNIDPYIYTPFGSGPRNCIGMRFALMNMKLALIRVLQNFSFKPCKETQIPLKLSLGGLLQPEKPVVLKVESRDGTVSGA
How it was run: (§4)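 CYP3A4 inhibition was measured in pooled human liver microsomes using an isozyme-specific probe substrate: midazolam for line 1 and testosterone for line 2.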

Cytochrome P450 3A4 [7] = target: T2, Cytochrome P450 3A4; assay: Inhibition of CYP3A4 using in human liver microsomes using testosterone as substrate after 5 to 15 mins; assay type: ADME; how it was run: as §4
Cytochrome P450 1A2 = target: T3, Cytochrome P450 1A2 (Homo sapiens, UniProt P05177); assay: Inhibition of CYP1A2 in human liver microsomes using phenacetin as substrate after 5 to 15 mins; assay type: ADME
T3 sequence (P05177 whole entry): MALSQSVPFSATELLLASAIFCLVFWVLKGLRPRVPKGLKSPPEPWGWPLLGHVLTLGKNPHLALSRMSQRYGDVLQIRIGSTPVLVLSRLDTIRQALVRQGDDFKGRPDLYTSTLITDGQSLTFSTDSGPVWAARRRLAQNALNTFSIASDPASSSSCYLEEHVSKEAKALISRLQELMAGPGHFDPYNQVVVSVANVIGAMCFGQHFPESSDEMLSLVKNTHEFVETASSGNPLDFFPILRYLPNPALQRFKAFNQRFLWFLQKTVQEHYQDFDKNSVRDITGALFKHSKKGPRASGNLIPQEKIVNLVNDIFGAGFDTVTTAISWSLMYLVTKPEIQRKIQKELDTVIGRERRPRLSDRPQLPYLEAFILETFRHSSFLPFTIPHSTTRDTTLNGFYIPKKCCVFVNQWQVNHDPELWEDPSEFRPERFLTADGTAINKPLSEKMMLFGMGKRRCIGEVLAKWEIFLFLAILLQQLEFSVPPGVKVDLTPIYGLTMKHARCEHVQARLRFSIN
How it was run: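 Pooled human liver microsomes incubated with phenacetin as the CYP1A2-specific probe substrate across a range of test-compound concentrations. IC50 derived from inhibition of probe metabolism.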

[8] = Oral bioavailability in dog; assay type: ADME, organism-based, Canis lupus familiaris; settings: in vivo
[9] = Oral bioavailability in Sprague-Dawley rat at 7.2 to 120 mg/kg by LC-MS/MS analysis; assay type: ADME, organism-based; settings: in vivo
Cytochrome P450 2D6 = Cytochrome P450 2D6 (Homo sapiens, UniProt P10635); assay: Inhibition of CYP2D6 in human liver microsomes using bufuralol as substrate after 5 to 15 mins; assay type: ADME; how it was run: as §3
Chain of Cytochrome P450 2D6 (P10635 whole entry): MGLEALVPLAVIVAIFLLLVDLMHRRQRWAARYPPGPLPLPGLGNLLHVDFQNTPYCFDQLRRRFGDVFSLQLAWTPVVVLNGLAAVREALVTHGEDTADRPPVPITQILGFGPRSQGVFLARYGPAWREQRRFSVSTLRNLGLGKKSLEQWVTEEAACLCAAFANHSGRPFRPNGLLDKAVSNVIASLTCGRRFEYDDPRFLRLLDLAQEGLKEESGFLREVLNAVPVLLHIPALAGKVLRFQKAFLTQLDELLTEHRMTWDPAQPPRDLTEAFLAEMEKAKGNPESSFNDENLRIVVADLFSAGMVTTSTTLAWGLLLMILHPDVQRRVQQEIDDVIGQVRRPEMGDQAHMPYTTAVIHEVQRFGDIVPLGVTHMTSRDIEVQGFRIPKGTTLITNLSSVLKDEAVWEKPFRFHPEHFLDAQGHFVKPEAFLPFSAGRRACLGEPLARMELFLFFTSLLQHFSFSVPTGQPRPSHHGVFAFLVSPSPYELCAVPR

[10] = Half life in dog blood; assay type: ADME, tissue-based, Canis lupus familiaris
Cytochrome P450 2C8 = target: T4, Cytochrome P450 2C8 (Homo sapiens, UniProt P10632); assay: Inhibition of CYP2C8 in human liver microsomes using paclitaxel as substrate after 5 to 15 mins; assay type: ADME
T4 sequence (P10632 whole entry): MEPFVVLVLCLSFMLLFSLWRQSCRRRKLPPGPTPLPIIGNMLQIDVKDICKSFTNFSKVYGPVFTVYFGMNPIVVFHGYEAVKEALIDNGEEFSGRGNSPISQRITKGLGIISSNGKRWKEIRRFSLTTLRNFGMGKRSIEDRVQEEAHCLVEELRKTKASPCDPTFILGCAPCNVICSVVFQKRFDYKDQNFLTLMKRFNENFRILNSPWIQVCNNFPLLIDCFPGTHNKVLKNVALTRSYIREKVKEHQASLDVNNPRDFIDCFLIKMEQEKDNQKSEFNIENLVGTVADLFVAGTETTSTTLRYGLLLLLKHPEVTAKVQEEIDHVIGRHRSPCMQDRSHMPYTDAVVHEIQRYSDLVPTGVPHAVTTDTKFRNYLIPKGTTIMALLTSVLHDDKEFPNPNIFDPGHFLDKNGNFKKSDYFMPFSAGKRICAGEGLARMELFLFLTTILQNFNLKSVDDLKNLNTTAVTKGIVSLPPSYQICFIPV

[11] = Half life in monkey blood; assay type: ADME, tissue-based, Macaca mulatta; settings: rhesus monkey
Cytochrome P450 2C9 = Cytochrome P450 2C9 (Homo sapiens, UniProt P11712); assay: Inhibition of CYP2C9 in human liver microsomes using tolbutamide as substrate after 5 to 15 mins
Chain of Cytochrome P450 2C9 (P11712 whole entry): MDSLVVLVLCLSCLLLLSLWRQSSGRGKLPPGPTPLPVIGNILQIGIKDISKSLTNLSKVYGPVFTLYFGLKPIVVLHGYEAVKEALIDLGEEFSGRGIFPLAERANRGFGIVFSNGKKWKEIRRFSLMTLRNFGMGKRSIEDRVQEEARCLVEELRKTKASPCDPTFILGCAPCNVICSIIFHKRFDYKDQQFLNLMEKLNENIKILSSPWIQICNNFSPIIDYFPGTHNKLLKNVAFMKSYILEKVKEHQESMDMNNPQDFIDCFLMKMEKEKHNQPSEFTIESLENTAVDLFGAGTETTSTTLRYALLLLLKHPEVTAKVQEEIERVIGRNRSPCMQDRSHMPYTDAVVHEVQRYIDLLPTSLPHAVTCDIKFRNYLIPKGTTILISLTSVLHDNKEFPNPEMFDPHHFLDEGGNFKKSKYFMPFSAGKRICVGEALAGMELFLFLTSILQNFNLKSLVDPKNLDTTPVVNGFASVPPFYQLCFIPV

[12] = system: Hemoglobin HbA (Homo sapiens), P69905+P68871 [E7V]; assay: as §1, with “500” for “30”; how it was run: as §2
[13] = Half life in dog plasma; assay type: ADME, cell-free, Canis lupus familiaris
[14] = Half life in Sprague-Dawley rat plasma at 7.2 to 120 mg/kg, po by LC-MS/MS analysis; assay type: ADME, organism-based
Cytochrome P450 3A4 [15] = target: T2, Cytochrome P450 3A4; assay: Time dependent inhibition of CYP3A4 using in human liver microsomes using testosterone as substrate; assay type: ADME
Cytochrome P450 2C19 [16] = target: T1, Cytochrome P450 2C19; assay: Time dependent inhibition of CYP2C19 in human liver microsomes using S-Mephentoin as substrate; assay type: ADME
Cytochrome P450 3A4 [17] = target: T2, Cytochrome P450 3A4; assay: Time dependent inhibition of CYP3A4 using in human liver microsomes using midazolam as substrate; assay type: ADME
[18] = Half life in monkey plasma; assay type: ADME, cell-free, Macaca mulatta; settings: rhesus monkey
[19] = Oral bioavailability in monkey; assay type: ADME, organism-based, Macaca mulatta; settings: rhesus monkey, in vivo

Activity [2]: 23.1%
Structure (SMILES): COc1cc(C=O)c(OCc2ccnc3cccnc23)cn1

Activity [2]: 21.1%
Structure (SMILES): COc1cc(C=O)c(OCc2cc(-c3nn[nH]n3)cn3ccnc23)cn1

Activity [2]: 11.7%
Structure (SMILES): COc1cc(C=O)c(OCc2cc(Br)cn3ccnc23)cn1

Activity [2]: 28.2%
Structure (SMILES): COc1cc(C=O)c(OCc2cc(-c3cn[nH]c3)cn3ccnc23)cn1

Activity [1]: 19.2% | Activity [2]: 40.2%
Structure (SMILES): COc1cc(C=O)c(OCc2cccnc2-c2ccn[nH]2)cn1

Activity [2]: 37.9%
Structure (SMILES): COc1cc(C=O)c(OCc2cccn3cncc23)cn1

Activity [2]: 42.2%
Structure (SMILES): COc1cc(C=O)c(OCc2cccn3c(C)nnc23)cn1

Activity [2]: 31.8%
Structure (SMILES): COc1cc(C=O)c(OCc2cccnc2-n2cccn2)cn1

Activity [2]: 44.4%
Structure (SMILES): COc1cc(C=O)c(OCc2cccn3ccnc23)cn1

Activity [2]: 16.4%
Structure (SMILES): COC(=O)c1cc(COc2cnc(OC)cc2C=O)c2nccn2c1

Activity [2]: 21.9%
Structure (SMILES): COc1cc(C=O)c(OCc2cncc(-c3nnn[nH]3)c2)cn1

Activity [2]: 17.1%
Structure (SMILES): COc1cc(C=O)c(OCc2cnccc2-c2cn[nH]c2)cn1

Further lines, the compound ahead of its results:

Structure (SMILES): CC(C)n1nccc1-c1ncccc1COc1cnc(OC(F)F)cc1C=O
Activity [1]: 49.7% | Activity (Homo sapiens): 73.1% | Activity [2]: 43.1%

Structure (SMILES): COc1cc(C=O)c(OCc2cccnc2-c2ccnn2C(C)C)cn1
Kp [3]: 38 | Activity [1]: 66.9% | Activity (Homo sapiens): 115% | Activity [2]: 66.2% | AUC/dose (Rattus norvegicus): 20.6 ng·h/mL/mg/kg | t1/2 (Blood): 2.7 h

Structure (SMILES): COc1cc(C=O)c(OCc2cccc3ocnc23)cn1
Activity [2]: 37%

Structure (SMILES): COc1ccc(OCc2cccnc2)c(C=O)c1
Activity [4]: Active | Activity [2]: 34%

Structure (SMILES): CC(C)n1nccc1-c1ncccc1COc1cccc(F)c1C=O
Activity [1]: 72.8% | Activity (Homo sapiens): 104% | Activity [2]: 67.8% | AUC/dose (Rattus norvegicus): 438 ng·h/mL/mg/kg | t1/2 (Blood): 2.7 h

Structure (SMILES): CC(C)n1nccc1-c1ncccc1COc1cnc(O)cc1C=O
Activity [1]: 62.5% | Activity (Homo sapiens): 128% | Activity [2]: 59.6%

Structure (SMILES): COc1cc(C=O)c(OCc2ccc3ccccc3n2)cn1
Activity [2]: 43.2%

Structure (SMILES): CC(C)n1nccc1-c1ncccc1COc1cccc(O)c1C=O [VOXELOTOR]
pIC50 (Cytochrome P450 2C19 [5]): 4.70 | pIC50 (Cytochrome P450 3A4 [6]): 4.09 | pIC50 (Cytochrome P450 3A4 [7]): 4.90 | pIC50 (Cytochrome P450 1A2): 4.23 | bioavailability [8]: 37% | Kp [3]: 150 | bioavailability [9]: 60% | Activity [1]: 79.8% | pIC50 (Cytochrome P450 2D6): 3.83 | Activity (Homo sapiens): 206% | half-life [10]: 20 h | pIC50 (Cytochrome P450 2C8): 5.10 | half-life [11]: 20 h | pIC50 (Cytochrome P450 2C9): 5.07 | Activity [2]: 72.1% | Activity [12]: 2.6% | half-life [13]: 20 h | half-life [14]: 20 h | AUC/dose (Rattus norvegicus): 326806 ng·h/mL/mg/kg | t1/2 (Blood): 19.1 h | TDI (Cytochrome P450 3A4 [15]): Not Active | TDI (Cytochrome P450 2C19 [16]): Not Active | TDI (Cytochrome P450 3A4 [17]): Not Active | half-life [18]: 20 h | bioavailability [19]: 36%

Structure (SMILES): CC(C)n1nccc1-c1ncccc1COc1cncc(O)c1C=O
Activity [1]: 72.5% | Activity (Homo sapiens): 167% | Activity [2]: 70.5% | AUC/dose (Rattus norvegicus): 10887 ng·h/mL/mg/kg | t1/2 (Blood): 8.1 h

From ChEMBL document CHEMBL4002644, “Discovery of GBT440, an Orally Bioavailable R-State Stabilizer of Sickle Cell Hemoglobin” (ACS Med Chem Lett, 2017)
